Reference: ChEMBL document CHEMBL3228016, “Antiallergy agents. 1. 1,6-Dihydro-6-oxo-2-phenylpyrimidine-5-carboxylic acids and esters” (1979)

Test system: Rattus norvegicus
Test: Antiallergic activity in po dosed Sprague-Dawley rat passive cutaneous analphylaxis model assessed as inhibition of allergic response administered 10 mins prior to antigen challenge
Format: functional
Conditions: read-out: ID50 (the source's name)
How it was run: (§1)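 Modified Ovary rat passive cutaneous anaphylaxis screen in male Sprague-Dawley rats, with 24 h between sensitization and antigen challenge. Acidic compounds were dissolved in aqueous NaHCO3 where possible; others were suspended in aqueous sodium citrate with Tween 40/sodium carboxymethylcellulose. Dosing was iv 1 min or po 10 min before challenge. ID50 is the dose giving 50% inhibition of the response; significance was p ≤ 0.05 by Student's t test.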

Row | Structure (SMILES) | ED50 [mg/kg]
1 | CCOC(=O)c1cnc(-c2ccccc2)nc1O | > 20
2 | CCOC(=O)c1cnc(-c2cccc(OC)c2)nc1O | 10
3 | CCOC(=O)c1cnc(-c2ccccc2OCC(C)C)[nH]c1=O | 3
4 | O=C(O)c1cnc(-c2ccccc2)[nH]c1=O | 50
5 | O=C(O)c1cnc(-c2ccccc2F)[nH]c1=O | 5
6 | O=C(O)c1cnc(-c2ccccc2Cl)[nH]c1=O | 5
7 | O=C(O)c1cnc(-c2ccccc2[N+](=O)[O-])[nH]c1=O | > 50
8 | Nc1ccccc1-c1ncc(C(=O)O)c(=O)[nH]1 | 50
9 | O=C(O)c1cnc(-c2ccccc2O)[nH]c1=O | > 5
10 | COc1ccccc1-c1ncc(C(=O)O)c(=O)[nH]1 | 10
11 | CCOc1ccccc1-c1ncc(C(=O)O)c(=O)[nH]1 | 0.5
12 | CCCOc1ccccc1-c1ncc(C(=O)O)c(=O)[nH]1 | 0.9
13 | CC(C)Oc1ccccc1-c1ncc(C(=O)O)c(=O)[nH]1 | 0.8
14 | CCCCOc1ccccc1-c1ncc(C(=O)O)c(=O)[nH]1 | 0.5
15 | CC(C)COc1ccccc1-c1ncc(C(=O)O)c(=O)[nH]1 | 0.5
16 | CCC(C)Oc1ccccc1-c1ncc(C(=O)O)c(=O)[nH]1 (configuration not stated) | 0.5
17 | CCCCCOc1ccccc1-c1ncc(C(=O)O)c(=O)[nH]1 | 3
18 | C=CCOc1ccccc1-c1ncc(C(=O)O)c(=O)[nH]1 | 0.5
19 | O=C(O)c1cnc(-c2ccccc2OCC2CC2)[nH]c1=O | 0.1
20 | O=C(O)c1cnc(-c2ccccc2OCc2ccccc2)[nH]c1=O | 5
21 | CSc1ccccc1-c1ncc(C(=O)O)c(=O)[nH]1 | > 20
22 | CCSc1ccccc1-c1ncc(C(=O)O)c(=O)[nH]1 | 25

Row | Structure (SMILES) | ED50 [mg/kg]
23 | C[S+]([O-])c1ccccc1-c1ncc(C(=O)O)c(=O)[nH]1 (configuration not stated) | > 5
24 | O=C(O)c1cnc(-c2cccc(C(F)(F)F)c2)[nH]c1=O | 33
25 | COc1cccc(-c2ncc(C(=O)O)c(=O)[nH]2)c1 | 10
26 | CCOc1cccc(-c2ncc(C(=O)O)c(=O)[nH]2)c1 | 5
27 | O=C(O)c1cnc(-c2ccc(Cl)cc2)[nH]c1=O | 5
28 | O=C(O)c1cnc(-c2ccc(C(F)(F)F)cc2)[nH]c1=O | > 5
29 | COc1ccc(-c2ncc(C(=O)O)c(=O)[nH]2)cc1 | > 5
30 | C=CCc1cccc(-c2ncc(C(=O)O)c(=O)[nH]2)c1O | > 0.5
31 | COc1ccc(-c2ncc(C(=O)O)c(=O)[nH]2)c(OC)c1 | 5
32 | COc1ccc(OC)c(-c2ncc(C(=O)O)c(=O)[nH]2)c1 | 1
33 | CCOc1ccc(Cl)cc1-c1ncc(C(=O)O)c(=O)[nH]1 | 0.5
34 | CCOc1ccc(OC)cc1-c1ncc(C(=O)O)c(=O)[nH]1 | 0.2
35 | CCOc1ccc(C(=O)O)cc1-c1ncc(C(=O)O)c(=O)[nH]1 | 25
36 | CCOc1ccc([N+](=O)[O-])cc1-c1ncc(C(=O)O)c(=O)[nH]1 | 25
37 | CCOc1ccc(N)cc1-c1ncc(C(=O)O)c(=O)[nH]1 | 1.2
38 | CCOc1ccc(N(C)C)cc1-c1ncc(C(=O)O)c(=O)[nH]1 | 0.3
39 | CCOC(=O)C(=O)Nc1ccc(OCC)c(-c2ncc(C(=O)O)c(=O)[nH]2)c1 | 25
40 | CCOc1ccc(S(N)(=O)=O)cc1-c1ncc(C(=O)O)c(=O)[nH]1 | > 50
41 | CCOc1ccc(S(=O)(=O)N(C)C)cc1-c1ncc(C(=O)O)c(=O)[nH]1 | > 50
42 | CCOc1ccc(S(=O)(=O)N(CC)CC)cc1-c1ncc(C(=O)O)c(=O)[nH]1 | 40
43 | CCOc1ccc(S(=O)(=O)N(C)C(C)C)cc1-c1ncc(C(=O)O)c(=O)[nH]1 | > 10
44 | CCCOc1ccc(OC)cc1-c1ncc(C(=O)O)c(=O)[nH]1 | 0.3

Row | Structure (SMILES) | ED50 [mg/kg]
45 | CCOC(=O)c1cnc(-c2ccccc2F)[nH]c1=O | > 10
46 | CCOC(=O)c1cnc(-c2ccccc2Cl)[nH]c1=O | 5
47 | CCOC(=O)c1cnc(-c2ccccc2O)[nH]c1=O | 5
48 | CCOC(=O)c1cnc(-c2ccccc2OC)[nH]c1=O | 10
49 | CCOC(=O)c1cnc(-c2ccccc2OCC)[nH]c1=O | 2
50 | CCCOc1ccccc1-c1ncc(C(=O)OCC)c(=O)[nH]1 | 5
51 | CCOC(=O)c1cnc(-c2ccccc2OC(C)C)[nH]c1=O | 2
52 | CCCCOc1ccccc1-c1ncc(C(=O)OCC)c(=O)[nH]1 | 0.5
53 | CCOC(=O)c1cnc(-c2ccccc2OC(C)CC)[nH]c1=O (configuration not stated) | 0.5
54 | CCCCCOc1ccccc1-c1ncc(C(=O)OCC)c(=O)[nH]1 | 2
55 | C=CCOc1ccccc1-c1ncc(C(=O)OCC)c(=O)[nH]1 | 0.5
56 | CCOC(=O)c1cnc(-c2ccccc2OCC2CC2)[nH]c1=O | 0.3
57 | CCOC(=O)c1cnc(-c2ccccc2OCc2ccccc2)[nH]c1=O | > 5
58 | CCOC(=O)c1cnc(-c2ccccc2SC)[nH]c1=O | > 25
59 | CCOC(=O)c1cnc(-c2ccccc2SCC)[nH]c1=O | > 5
60 | CCOC(=O)c1cnc(-c2cccc(C(F)(F)F)c2)[nH]c1=O | 50
61 | CCOC(=O)c1cnc(-c2cccc(OCC)c2)[nH]c1=O | 50
62 | CCOC(=O)c1cnc(-c2ccc(Cl)cc2)[nH]c1=O | > 30
63 | CCOC(=O)c1cnc(-c2ccc(C(F)(F)F)cc2)[nH]c1=O | > 5
64 | CCOC(=O)c1cnc(-c2ccc(OC)cc2)[nH]c1=O | 30
65 | CCOC(=O)c1cnc(-c2ccc(OC)cc2OC)[nH]c1=O | 5
66 | CCOC(=O)c1cnc(-c2cc(OC)ccc2OC)[nH]c1=O | 5

Row | Structure (SMILES) | ED50 [mg/kg]
67 | CCOC(=O)c1cnc(-c2cc(Cl)ccc2OCC)[nH]c1=O | 0.5
68 | CCOC(=O)c1cnc(-c2cc(OC)ccc2OCC)[nH]c1=O | 0.3
69 | CCOC(=O)c1ccc(OCC)c(-c2ncc(C(=O)OCC)c(=O)[nH]2)c1 | 1
70 | CCOC(=O)c1cnc(-c2cc([N+](=O)[O-])ccc2OCC)[nH]c1=O | 5
71 | CCOC(=O)c1cnc(-c2cc(N)ccc2OCC)[nH]c1=O | 0.5
72 | CCOC(=O)C(=O)Nc1ccc(OCC)c(-c2ncc(C(=O)OCC)c(=O)[nH]2)c1 | 5
73 | CCOC(=O)c1cnc(-c2cc(S(N)(=O)=O)ccc2OCC)[nH]c1=O | 50
74 | CCOC(=O)c1cnc(-c2cc(S(=O)(=O)N(C)C)ccc2OCC)[nH]c1=O | 50
75 | CCOC(=O)c1cnc(-c2cc(S(=O)(=O)N(CC)CC)ccc2OCC)[nH]c1=O | 10
76 | CCOC(=O)c1cnc(-c2cc(S(=O)(=O)N(C)C(C)C)ccc2OCC)[nH]c1=O | > 10
77 | CCCOc1ccc(OC)cc1-c1ncc(C(=O)OCC)c(=O)[nH]1 | 0.7
78 | CCOC(=O)c1cnc(-c2cc([N+](=O)[O-])cc([N+](=O)[O-])c2OCC)[nH]c1=O | > 50
79 | Cn1c(-c2ccccc2)ncc(C(=O)O)c1=O | 50
80 | CCOC(=O)c1cnc(-c2ccccc2)n(C)c1=O | > 5
81 | CCOc1ccccc1-c1ncc(C(=O)O)c(=O)n1C | > 50
82 | CCOC(=O)c1cnc(-c2ccccc2OCC)n(C)c1=O | > 40
83 | CCOc1ccccc1-c1nc(=O)c(C(=O)O)cn1C | > 40
84 | COc1nc(-c2ccccc2)ncc1C(=O)O | > 10
85 | CCOC(=O)c1cnc(-c2ccccc2)nc1OC | > 5
86 | CCOc1ccccc1-c1ncc(C(=O)O)c(OC)n1 | > 5
87 | CC1Cc2cccc(-c3ncc(C(=O)O)c(=O)[nH]3)c2O1 (racemic) | 5
88 | CCOC(=O)c1cnc(-c2cccc3c2OC(C)C3)[nH]c1=O (racemic) | 5

Test system: Rattus norvegicus
Test: Antiallergic activity in iv dosed Sprague-Dawley rat passive cutaneous analphylaxis model assessed as inhibition of allergic response administered 1 min prior to antigen challenge
Format: functional
Conditions: read-out: ID50 (the source's name)
How it was run: as §1

Row | Structure (SMILES) | ED50 [mg/kg]
89 | CCOc1ccccc1-c1ncc(C(=O)O)c(=O)[nH]1 | 0.07
90 | CCOC(=O)c1cn(C)c(-c2ccccc2OCC)nc1=O | > 1

Test system: Rattus norvegicus
Test: Antiallergic activity in po dosed Sprague-Dawley rat passive cutaneous analphylaxis model assessed as inhibition of allergic response administered 30 mins prior to antigen challenge
Format: functional
Conditions: read-out: ID50 (the source's name)
How it was run: (§2)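 Male Sprague-Dawley rat passive cutaneous anaphylaxis (modified Ovary method), with a 24 h sensitization-to-challenge interval. The agent was dissolved in saline and given iv at the time of antigen challenge or po 30 min before challenge. The dose inhibiting the response by 50% was determined; significance was p ≤ 0.05 by Student's t test.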

Row | Structure (SMILES) | ED50 [mg/kg]
91 | O=C([O-])c1cc(=O)c2c(OCC(O)COc3cccc4oc(C(=O)[O-])cc(=O)c34)cccc2o1.[Na+].[Na+] [CROMOLYN SODIUM] | ≥ 30

Test system: Rattus norvegicus
Test: Antiallergic activity in iv dosed Sprague-Dawley rat passive cutaneous analphylaxis model assessed as inhibition of allergic response administered at the time of antigen challenge
Format: functional
Conditions: read-out: ID50 (the source's name)
How it was run: as §2

Row | Structure (SMILES) | ED50 [mg/kg]
92 | O=C([O-])c1cc(=O)c2c(OCC(O)COc3cccc4oc(C(=O)[O-])cc(=O)c34)cccc2o1.[Na+].[Na+] [CROMOLYN SODIUM] | 0.3
